This is an account of results in ChEMBL document CHEMBL5653624 (Biochem Pharmacol, 2016).

Test [1] relates to HASMC. As to the kind of experiment: Antiinflammatory activity in HASMC cells assessed as effect on LPS/IFNgamma-induced iNOS gene expression at 2 uM […] and measured after 4 hrs by RT-qPCR analysis. The class given is functional, cell-based. The following applies: Homo sapiens. In a few lines: (§1)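 HBE cells (passage 73–103) or immortalized hASM cells (2–3 donors, passage 27–35), serum-starved. Then 2 μM RGFP966 for 20 h, with LPS/IFNγ for the last 4 h. Total RNA isolated; RT-qPCR by 2−ΔΔCt, fold change versus LPS/IFNγ control. Mean ± SD of 3–5 independent experiments.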
For orientation: Quantitative PCR measures a nucleic acid by following its amplification.

The subject of test [2] is RAW264.7. Kind of test: Antiinflammatory activity in mouse RAW264.7 cells assessed as effect on LPS/IFNgamma-induced iNOS gene expression at 1 uM preincubated for 20 hrs followed by LPS/IFNgamma stimulation and measured after 4 hrs by RT-qPCR analysis. To be noted: time 24.0 hrs. In kind it is functional, cell-based. The essentials:
(§2)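 RAW 264.7 macrophages in DMEM/10% FBS received 1 μM RGFP966 for 20 h, with LPS/IFNγ for the last 4 h. Washed with cold DPBS, total RNA isolated, integrity checked by 28S/18S. RT-qPCR by comparative Ct (2−ΔΔCt), fold change versus LPS/IFNγ control. Mean ± SD of 3–5 independent experiments.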

Test [3] has as its system RAW264.7. Kind of test: Antiinflammatory activity in mouse RAW264.7 cells assessed as effect on LPS/IFNgamma-induced IL-10 gene expression at 1 uM preincubated for 20 hrs followed by LPS/IFNgamma stimulation and measured after 4 hrs by RT-qPCR analysis. In kind it is functional, cell-based. The following applies: time 24.0 hrs. The essentials: as §2
The test system of test [4] is HBE. Kind of test: Antiinflammatory activity in HBE cells assessed as effect on LPS/IFNgamma-induced IL-10 gene expression at 2 uM […] by RT-qPCR analysis. The class given is functional, cell-based. The following applies: Homo sapiens. The essentials: as §1
In test [5] the test system is HBE. Kind of test: Antiinflammatory activity in HBE cells assessed as up regulation of LPS/IFNgamma-induced IL-6 gene expression at 2 uM […] by RT-qPCR analysis. The class given is functional, cell-based. The following applies: Homo sapiens. In a few lines:
as §1

Test [6] deals with HBE. Kind of test: Antiinflammatory activity in HBE cells assessed as effect on LPS/IFNgamma-induced IL-12b gene expression at 2 uM […] by RT-qPCR analysis. The class given is functional, cell-based. To be noted: Homo sapiens. In a few lines: as §1
Test [7] has as its target T1, Histone deacetylase 3 (Mus musculus) (UniProt O88895).
T1 sequence (whole entry): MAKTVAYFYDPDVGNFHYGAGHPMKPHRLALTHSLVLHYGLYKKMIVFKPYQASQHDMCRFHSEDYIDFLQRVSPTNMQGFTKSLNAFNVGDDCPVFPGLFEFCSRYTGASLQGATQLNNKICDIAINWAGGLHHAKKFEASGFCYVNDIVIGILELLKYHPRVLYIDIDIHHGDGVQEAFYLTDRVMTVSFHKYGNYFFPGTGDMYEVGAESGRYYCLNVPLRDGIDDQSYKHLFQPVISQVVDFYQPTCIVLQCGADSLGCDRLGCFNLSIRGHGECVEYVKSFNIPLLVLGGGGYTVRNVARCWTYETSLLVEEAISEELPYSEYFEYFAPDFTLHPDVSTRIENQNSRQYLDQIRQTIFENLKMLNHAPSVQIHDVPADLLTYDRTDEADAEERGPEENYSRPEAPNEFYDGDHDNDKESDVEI
Kind of test: Inhibition of HDAC3 in mouse RAW264.7 cells assessed as effect on histone H3 peptide (KQLATKAAR) acetylation measured after 20 hrs by LC-MS/MS analysis. In kind it is cell-based. The essentials:
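Histones from RAW 264.7 (20 h treatment) run on 15% SDS-PAGE (7 μg), Coomassie-stained H3/H4 bands excised, destained, and chemically acetylated with acetic anhydride-d6 in 1 M ammonium bicarbonate; endogenous lysine acetylation ratio derived by mass spectrometry from deuterated versus non-deuterated acetyl mass difference.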

The target in test [8] is T1, Histone deacetylase 3 (Mus musculus). As to the kind of experiment: Inhibition of HDAC3 in mouse RAW264.7 cells assessed as effect on LPS/IFNgamma-induced NF-kappaB p65 nuclear translocation preincubated for 20 hrs followed by LPS/IFNgamma stimulation and measured after 1 hr by immunofluorescence microscopy. In kind it is cell-based. In a few lines:
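RAW 264.7 seeded at 20,000 cells/cm2, 1 μM inhibitor 20 h then 1 h LPS/IFNγ; fixed 4% formaldehyde, permeabilized 0.25% Triton X-100, blocked 5% BSA; rabbit anti-p65 (1:250, 2 h 4 °C) with AlexaFluor488 secondary, Hoechst nuclei; confocal imaging at identical settings; 3 independent experiments.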

For test [9] the target is unchanged. Kind of test: Inhibition of HDAC3 in mouse RAW264.7 cells assessed as effect on LPS/IFNgamma-induced NF-kappaB p65 nuclear translocation preincubated for 20 hrs followed by LPS/IFNgamma stimulation and measured after 1 hr by Western blot analysis. The class given is cell-based. The essentials:
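After 20 h inhibitor then 1 h LPS/IFNγ, RAW 264.7 cells fractionated into nuclear and cytosolic parts and immunoblotted for NF-κB p65; PARP-1 and β-actin as internal controls; densitometry as fold change versus LPS/IFNγ-treated control; 4 independent experiments, mean ± SD.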
For orientation: In western blotting, separated proteins are transferred to a membrane and probed.

Test [10] has as its system RAW264.7. Kind of test: Antiinflammatory activity in LPS/IFNgamma-stimulated mouse RAW264.7 cells assessed as reduction in HDAC1 expression preincubated for 20 hrs followed by LPS/IFNgamma stimulation and measured after 4 hrs by Western blot analysis. In kind it is functional, cell-based. To be noted: time 24.0 hrs. The essentials: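 RAW 264.7 cells were LPS/IFNγ-stimulated after inhibitor exposure, then lysed in Hepes/Triton buffer containing DTT, butyrate and protease inhibitors, freeze-thawed and cleared. Immunoblot with milk blocking and overnight primary antibody at 4 °C. Densitometry normalized to β-actin, LPS/IFNγ control set at 100%. Mean ± SD of 4 independent experiments.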

Test [11] deals with RAW264.7. As to the kind of experiment: Antiinflammatory activity in LPS/IFNgamma-stimulated mouse RAW264.7 cells assessed as effect on NF-kappaB p65 mRNA expression preincubated for 20 hrs followed by LPS/IFNgamma stimulation and measured after 4 hrs by RT-qPCR analysis. The class given is functional, cell-based. The following applies: time 24.0 hrs.
Test [12] relates to RAW264.7. Kind of test: Antiinflammatory activity in LPS/IFNgamma-stimulated mouse RAW264.7 cells assessed as effect on IkappaBalpha expression preincubated for 20 hrs followed by LPS/IFNgamma stimulation and measured after 4 hrs by Western blot analysis. To be noted: time 24.0 hrs. The class given is functional, cell-based.
The subject of test [13] is Lung. Kind of test: Antiinflammatory activity in C57bl/6 mouse precision-cut lung slices assessed as effect on LPS/IFNgamma-induced HDAC2 gene expression at 1 to 10 uM preincubated for 20 hrs followed by LPS/IFNgamma stimulation and measured after 4 hrs by RT-qPCR analysis. To be noted: dose 1-10 µM, time 24.0 hrs. The class given is functional, tissue-based.
Test [14] addresses T1, Histone deacetylase 3 (Mus musculus). Kind of test: Effect on HDAC3 nuclear localization in LPS/IFNgamma-stimulated mouse RAW264.7 cells preincubated for 20 hrs followed by LPS/IFNgamma stimulation and measured after 1 hr by Hoechst staining based confocal laser scanning microscopy. In kind it is cell-based. The essentials:
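RAW 264.7 cells at 20,000 cells/cm2 received 1 μM RGFP966 for 20 h, then 1 h LPS/IFNγ. Fixed in 4% formaldehyde, permeabilized with 0.25% Triton X-100, blocked with 5% BSA. Primary antibodies 2 h at 4 °C, AlexaFluor secondaries 1 h, Hoechst nuclear stain. Confocal imaging at 630×; 4 independent experiments.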

Test [15] shares this target. As to the kind of experiment: Inhibition of HDAC3 in mouse RAW264.7 cells assessed as effect on LPS/IFNgamma-induced NF-kappaB p65 acetylation level preincubated for 20 hrs followed by LPS/IFNgamma stimulation and measured after 1 hr by Western blot analysis.

Active and inactive are the calls of the source. The calls are words filed in the database; no cut-off is given here.

With `Nc1cc(F)ccc1NC(=O)/C=C/c1cnn(C/C=C/c2ccccc2)c1`, the result in test [1], in [2], in test [3], in [4], in test [6] and in test [11] was inactive. Further, the outcome in test [12], in test [13] and in test [14] was inactive. Further, the result in [5] and in [10] was Active. Besides, the inhibition result in test [7], in test [8], in test [9] and in test [15] was “inactive” in each case.
